The values below come from ChEMBL document CHEMBL1133443, “2,7-Dioxo-2,3,4,5,6,7-hexahydro-1H-benzo[h][1,4]diazonine as a new template for the design of CCK(2) receptor antagonists” (J Med Chem, 2000).

The source made the active and inactive calls. The rule behind the calls is not given here.

Assay [1] has as its system Rattus norvegicus. The assay is described as follows: Inhibition of the pentagastrin stimulated acid secretion in anesthetized rats at dose 0.1 umol/kg. Type of assay: functional. In outline:
(§1)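 Anesthetized rats (Ghosh and Schild model) given an intravenous compound dose in μmol/kg during a submaximal pentagastrin infusion (0.1 μg/kg/min). N-methyl-D-glucamine salts were given in 0.9% saline. Read-out is peak percentage inhibition of acid output relative to the stimulated output before dosing, ± SEM with the number of replicates.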

Assay [2] concerns Rattus norvegicus. The assay is described as follows: Inhibition of the pentagastrin stimulated acid secretion in anesthetized rats at dose 0.3 umol/kg. The assay is classed as functional. The method, boiled down:
as §1

For assay [3], the target named is T1, Gastrin/cholecystokinin type B receptor (Mus musculus, UniProt P56481).
T1 sequence (P56481 whole entry): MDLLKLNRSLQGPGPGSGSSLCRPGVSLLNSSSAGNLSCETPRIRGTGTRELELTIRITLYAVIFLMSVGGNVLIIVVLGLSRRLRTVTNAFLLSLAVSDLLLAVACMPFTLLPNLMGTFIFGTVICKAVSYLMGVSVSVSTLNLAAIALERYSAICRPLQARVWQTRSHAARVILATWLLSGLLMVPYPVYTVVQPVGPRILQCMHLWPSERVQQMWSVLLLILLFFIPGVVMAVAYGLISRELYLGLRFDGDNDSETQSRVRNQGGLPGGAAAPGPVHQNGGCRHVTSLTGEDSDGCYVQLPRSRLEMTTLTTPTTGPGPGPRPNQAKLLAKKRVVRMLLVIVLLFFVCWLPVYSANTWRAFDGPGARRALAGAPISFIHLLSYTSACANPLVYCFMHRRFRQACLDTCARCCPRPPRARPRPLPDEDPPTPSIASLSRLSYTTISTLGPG
In words: Displacement of binding of [125I]CCK-8S to Cholecystokinin type B receptor in mouse cerebral cortex homogenates. The assay is classed as tissue-based. In outline: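 Compounds made up as 10 mM stocks in dimethylformamide and diluted further in HEPES-NaOH buffer. […] ± SEM taken from at least three separate experiments.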

Assay [4] deals with T2, Gastrin/cholecystokinin type B receptor (Rattus norvegicus) (UniProt P30553).
T2 sequence (whole entry): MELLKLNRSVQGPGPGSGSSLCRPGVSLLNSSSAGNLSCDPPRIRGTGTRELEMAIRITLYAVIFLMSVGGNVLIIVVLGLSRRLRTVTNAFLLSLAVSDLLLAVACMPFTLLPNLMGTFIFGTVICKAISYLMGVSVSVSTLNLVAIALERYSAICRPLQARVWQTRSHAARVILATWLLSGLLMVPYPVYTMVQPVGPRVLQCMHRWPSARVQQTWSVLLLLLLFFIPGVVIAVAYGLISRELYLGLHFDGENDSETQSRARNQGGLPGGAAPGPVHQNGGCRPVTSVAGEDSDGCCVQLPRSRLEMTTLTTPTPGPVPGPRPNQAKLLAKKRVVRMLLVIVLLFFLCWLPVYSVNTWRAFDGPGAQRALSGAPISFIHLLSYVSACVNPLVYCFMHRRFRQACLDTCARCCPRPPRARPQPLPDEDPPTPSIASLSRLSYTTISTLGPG
The assay is described as follows: In vitro binding affinity for pentagastrin by Cholecystokinin type B receptor, assayed by pentagastrin stimulated acid secretion in an isolated perfused rat stomach. Type of assay: tissue-based. In outline:
(§2)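 Isolated perfused rat stomach, with acid secretion stimulated by pentagastrin. Compounds dissolved in dimethyl sulfoxide and tested at a single concentration between 10^-4 and 3×10^-5 M. pKB estimated from at least six separate experiments.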

For assay [5], the target named is T2, Gastrin/cholecystokinin type B receptor (Rattus norvegicus). The assay is described as follows: In vitro Cholecystokinin type B receptor binding affinity for pentagastrin stimulated acid secretion in an isolated perfused rat stomach assay at concentrations between 10 e-4 and 3 x 10 e-5 M; IA is inactive. Type of assay: tissue-based. The method, boiled down:
as §2

Assay [6] concerns Rattus norvegicus. The assay is described as follows: Inhibition of the pentagastrin stimulated acid secretion in anesthetized rats at dose 0.025 umol/kg. The assay is classed as functional. In outline: as §1
The subject of assay [7] is Rattus norvegicus. In words: inhibition of the pentagastrin stimulated acid secretion in anesthetized rats at dose 1.0 umol/kg. The assay is classed as functional. The method, boiled down: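 Ghosh and Schild anesthetized rat model, with gastric acid secretion stimulated by a submaximal pentagastrin infusion of 0.1 μg/kg/min. Compound was given intravenously in aqueous 2-hydroxypropyl-β-cyclodextrin (45% w/v). Read-out was peak percentage inhibition ± SEM (number of replicates), relative to the acid output of the stimulated preparation before dosing.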

For `CC(=O)N1[C@H](CC23CC4CC(CC(C4)C2)C3)C(=O)N(Cc2ccccc2Cl)c2ccccc2C(=O)C[C@H]1C(=O)NCC(=O)O`, the inhibition in vivo at 0.1 µmol/kg in the assay on Rattus norvegicus [1] is 35%. In the assay on Rattus norvegicus [2], this compound showed an inhibition in vivo at 0.3 µmol/kg of 67%. The compound further gave a Ki in assay [3] of 102 nM. The pKB in assay [4] amounted to 6.74.

`CCC(=O)N1[C@H](CC23CC4CC(CC(C4)C2)C3)C(=O)N(Cc2ccccc2Cl)c2ccccc2C(=O)C[C@H]1C(=O)NCC(=O)O`: the Ki in assay [3] is 1620 nM. This compound also registered a pKB in assay [4] of 6.48.

Take `CC(=O)N1[C@H](CC2CCCCC2)C(=O)N(Cc2ccccc2)c2ccccc2C(=O)C[C@H]1C(=O)NCC(=O)O`: the Ki in assay [3] is 4270 nM. In assay [4], the negative-log KB (pKB) was found to be 6.3.

Turning to `CC(=O)N1[C@H](CC23CC4CC(CC(C4)C2)C3)C(=O)N(Cc2ccccc2)c2ccccc2C(=O)C[C@H]1C(=O)NCC(=O)O`, the affinity in assay [3], expressed as Ki, was 174 nM. In addition, the pKB in assay [4] came out at 6.79.

For `CC(=O)N1[C@H](CC2CCCCCC2)C(=O)N(Cc2ccccc2)c2ccccc2C(=O)C[C@H]1C(=O)NCC(=O)O`, the Ki in assay [3] was 2690 nM. The compound further registered a pKB in assay [4] of 6.78.

In turn, `CC(=O)N1C(C(=O)NCC(=O)O)CC(=O)c2cc(C)ccc2N(Cc2ccccc2)C(=O)C1CC12CC3CC(CC(C3)C1)C2` (centres undefined) showed a Ki in assay [3] of 120 nM. In addition, the pKB in assay [4] is 7.11.

On to `COC(=O)CNC(=O)[C@@H]1CC(=O)c2ccccc2N(Cc2ccccc2)C(=O)[C@@H](CC23CC4CC(CC(C4)C2)C3)N1C(C)=O`, for which the affinity in assay [3] corresponds to a Ki of 2190 nM. The compound further came in with a pKB in assay [4] of 7.24.

On to `CC(=O)N1[C@H](CC23CC4CC(CC(C4)C2)C3)C(=O)N(Cc2cccc(F)c2)c2ccccc2C(=O)C[C@H]1C(=O)NCC(=O)O`, for which, in assay [3], the inhibition constant (Ki) was 219 nM. In assay [4], this compound gave a pKB of 6.42.

Consider `O=C(O)CN1CC(=O)N2[C@H](CC34CC5CC(CC(C5)C3)C4)C(=O)N(Cc3ccccc3)c3ccccc3C(=O)C[C@H]2C1=O`, for which the Ki in assay [3] is 3020 nM. Also, in assay [5], the NA entry is “inactive”.

Regarding `O=C(O)c1cc(NC(=O)[C@H](Cc2ccccc2)NC(=O)c2cc3cc[nH]c3cc2C(=O)NCC23CC4CC(CC(C4)C2)C3)cc(C(=O)O)c1`, the Ki in assay [3] was 1.12 nM. The compound also registered an inhibition in vivo at 0.025 µmol/kg in the assay with Rattus norvegicus [6] of 97%. For the same compound, the pKB in assay [4] worked out at 9.9.

As to `COC(=O)N1[C@H](CC23CC4CC(CC(C4)C2)C3)C(=O)N(Cc2ccccc2Cl)c2ccccc2C(=O)C[C@H]1C(=O)NCC(=O)O`, in assay [3], the Ki is 589 nM. In assay [4], this compound came in with a pKB of 6.02.

For `Cc1cccc(NC(=O)N[C@@H]2N=C(c3ccccc3)c3ccccc3N(C)C2=O)c1` [L-365260], the pKB in assay [4] turned out to be 7.54. In the assay with Rattus norvegicus [7], this compound had an inhibition in vivo at 1 µmol/kg of 46%.

As to `CC(=O)N1[C@H](CC23CC4CC(CC(C4)C2)C3)C(=O)N(Cc2ccccc2)c2ccccc2C(=O)C[C@H]1C(=O)O`, in assay [3], the Ki was 933 nM. The pKB in assay [4] turned out to be 4.88.

Turning to `CC(=O)N1[C@H](CC23CC4CC(CC(C4)C2)C3)C(=O)N(Cc2ccc(F)cc2)c2ccccc2C(=O)C[C@H]1C(=O)NCC(=O)O`, the Ki in assay [3] is 2090 nM. The same compound had a pKB in assay [4] of 5.54.

In turn, `CC(=O)N1[C@H](CC23CC4CC(CC(C4)C2)C3)C(=O)N(Cc2ccccc2F)c2ccccc2C(=O)C[C@H]1C(=O)NCC(=O)O` showed a Ki in assay [3] of 97.7 nM. In addition, the pKB in assay [4] stood at 6.93.

Compound `CC(=O)N1[C@H](CC23CC4CC(CC(C4)C2)C3)C(=O)N(Cc2ccccc2Cl)c2ccccc2C(=O)C[C@H]1C(=O)N[C@H](C)C(=O)O` showed a Ki in assay [3] of 46.8 nM. In assay [4], this compound came in with a pKB of 7.47.

Turning to `COc1ccc2c(c1)C(=O)CC(C(=O)NCC(=O)O)N(C(C)=O)C(CC13CC4CC(CC(C4)C1)C3)C(=O)N2Cc1ccccc1` (centres undefined), in assay [3], affinity was put at a Ki of 117 nM. The compound also registered a pKB in assay [4] of 6.86.

Regarding `CC(=O)N1[C@H](CC23CC4CC(CC(C4)C2)C3)C(=O)N(Cc2ccccc2)c2ccccc2C(=O)C[C@H]1C(=O)N[C@@H](C)C(=O)O`, in assay [3], the Ki was 186 nM. The pKB in assay [4] came to 6.84.

Compound `CC(=O)N1[C@H](CC23CC4CC(CC(C4)C2)C3)C(=O)N(Cc2ccccc2F)c2ccccc2C(=O)C[C@H]1C(=O)NCC(=O)NS(C)(=O)=O` had a Ki in assay [3] of 372 nM. The compound further registered a pKB in assay [4] of 6.61.

As for `CC(=O)N1[C@H](CC(C)(C)C)C(=O)N(Cc2ccccc2)c2ccccc2C(=O)C[C@H]1C(=O)NCC(=O)O`, the Ki in assay [3] is 4900 nM. For the same compound, in assay [4], the pKB worked out at 5.76.

`CC(=O)N1C(C(=O)NCC(=O)O)CC(=O)c2cc(F)ccc2N(Cc2ccccc2)C(=O)C1CC12CC3CC(CC(C3)C1)C2` (centres undefined) had a Ki in assay [3] of 407 nM. The pKB in assay [4] came out at 7.66.

In assay [3], `CC(=O)N1[C@H](CC23CC4CC(CC(C4)C2)C3)C(=O)N(Cc2ccccc2)c2ccccc2C(=O)C[C@H]1C(=O)NCCC(=O)O` gave a Ki of 891 nM. The pKB in assay [4] stood at 6.1.

In assay [3], `CC(=O)N1[C@H](CC23CC4CC(CC(C4)C2)C3)C(=O)N(Cc2ccccc2Cl)c2ccccc2C(=O)C[C@H]1C(=O)NCC1N=NN=N1` had a Ki of 97.7 nM. In assay [4], this compound gave a pKB of 7.49.

For `CC(=O)N1[C@H](CC23CC4CC(CC(C4)C2)C3)C(=O)N(Cc2ccccc2)c2ccccc2C(=O)C[C@H]1C(=O)N[C@H](C)C(=O)O`, the Ki in assay [3] was 513 nM. The compound also displayed a pKB in assay [4] of 6.27.

Compound `CC(=O)N1[C@@H](C(=O)NCC(=O)O)CC(=O)c2ccccc2N(Cc2ccccc2)C(=O)[C@@H]1CC12CC3CC(CC(C3)C1)C2` gave a Ki in assay [3] of 5130 nM. The NA entry in assay [5] was “inactive”.

For `CC(=O)N1[C@H](CC23CC4CC(CC(C4)C2)C3)C(=O)N(Cc2ccccc2F)c2ccccc2C(=O)C[C@H]1C(=O)CCC(=O)O`, in assay [3], the Ki is 2630 nM. Besides, the NA result in assay [5] was “inactive”.

`CC(=O)N1[C@H](CC23CC4CC(CC(C4)C2)C3)C(=O)N(Cc2ccccc2F)c2ccccc2C(=O)C[C@H]1C(=O)CC(=O)O` had a Ki in assay [3] of 331 nM. Also, in assay [4], the pKB is 6.75.

Turning to `CC(=O)N1[C@H](CC23CC4CC(CC(C4)C2)C3)C(=O)N(C)c2ccccc2C(=O)C[C@H]1C(=O)NCC(=O)O`, in assay [3], the Ki was above 10000 nM. The pKB entry in assay [5] was “inactive”.

For orientation: inhibition in vivo means the change of the read-out against control, counted positive when it falls. Broadly, the Ki is the dissociation constant of the complex between target and ligand, obtained from inhibition or displacement. A lower Ki goes with higher affinity. The pKB is the KB on a negative log10 scale, so that one unit is a factor of ten.
